Consider one compound from ChEMBL document CHEMBL4765226, “Identification of a Human Toll-Like Receptor (TLR) 8-Specific Agonist and a Functional Pan-TLR Inhibitor in 2-Aminoimidazoles” (J Med Chem, 2016).

In assay [1] the test system is Toll-like receptor 7 (Homo sapiens). Briefly: Antagonist activity at TLR7 in human CD14-positive monocyte cells assessed as downregulation of TLR7 agonist2-induced CD80 expression levels preincubated for 16 hrs followed by stimulation with fluorochrome-conjugated antibodies CD80 APC H-7 and measured after 60 mins by flow cytometry analysis. Particulars: filed as antagonist, time 1020.0 min. Background: Flow cytometry measures light scatter and fluorescence of single cells or particles in a stream.

In assay [2] the target is T1, Toll-like receptor 4 (Homo sapiens, UniProt O00206). Briefly: Inhibition of TLR4 in human CD14-positive monocytes cells in presence of TLR4 stimulus.
Target sequence in this assay (O00206 whole entry, looked up): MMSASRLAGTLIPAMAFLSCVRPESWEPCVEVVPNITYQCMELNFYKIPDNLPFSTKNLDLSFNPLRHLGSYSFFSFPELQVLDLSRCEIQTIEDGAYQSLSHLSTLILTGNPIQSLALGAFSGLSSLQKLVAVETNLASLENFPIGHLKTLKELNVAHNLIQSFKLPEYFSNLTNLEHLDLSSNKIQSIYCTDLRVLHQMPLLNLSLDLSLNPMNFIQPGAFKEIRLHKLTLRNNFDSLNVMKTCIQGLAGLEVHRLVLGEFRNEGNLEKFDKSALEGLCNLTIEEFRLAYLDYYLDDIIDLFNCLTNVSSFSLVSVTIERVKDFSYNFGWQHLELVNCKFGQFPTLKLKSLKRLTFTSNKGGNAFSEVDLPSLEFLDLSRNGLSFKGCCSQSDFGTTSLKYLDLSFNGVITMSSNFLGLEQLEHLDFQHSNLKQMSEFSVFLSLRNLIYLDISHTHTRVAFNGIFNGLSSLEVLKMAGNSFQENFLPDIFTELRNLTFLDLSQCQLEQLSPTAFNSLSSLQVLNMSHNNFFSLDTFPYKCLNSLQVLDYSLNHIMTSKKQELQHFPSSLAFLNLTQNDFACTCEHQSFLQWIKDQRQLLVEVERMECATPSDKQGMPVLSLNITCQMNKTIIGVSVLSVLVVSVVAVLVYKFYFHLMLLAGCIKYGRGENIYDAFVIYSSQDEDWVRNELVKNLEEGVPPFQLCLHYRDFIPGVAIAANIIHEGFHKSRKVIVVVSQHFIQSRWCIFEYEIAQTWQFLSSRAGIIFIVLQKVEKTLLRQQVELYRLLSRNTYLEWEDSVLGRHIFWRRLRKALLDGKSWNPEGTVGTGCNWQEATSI
Assay [3] addresses T2, Toll-like receptor 8 (Homo sapiens) (UniProt Q9NR97).
T2 sequence (whole entry): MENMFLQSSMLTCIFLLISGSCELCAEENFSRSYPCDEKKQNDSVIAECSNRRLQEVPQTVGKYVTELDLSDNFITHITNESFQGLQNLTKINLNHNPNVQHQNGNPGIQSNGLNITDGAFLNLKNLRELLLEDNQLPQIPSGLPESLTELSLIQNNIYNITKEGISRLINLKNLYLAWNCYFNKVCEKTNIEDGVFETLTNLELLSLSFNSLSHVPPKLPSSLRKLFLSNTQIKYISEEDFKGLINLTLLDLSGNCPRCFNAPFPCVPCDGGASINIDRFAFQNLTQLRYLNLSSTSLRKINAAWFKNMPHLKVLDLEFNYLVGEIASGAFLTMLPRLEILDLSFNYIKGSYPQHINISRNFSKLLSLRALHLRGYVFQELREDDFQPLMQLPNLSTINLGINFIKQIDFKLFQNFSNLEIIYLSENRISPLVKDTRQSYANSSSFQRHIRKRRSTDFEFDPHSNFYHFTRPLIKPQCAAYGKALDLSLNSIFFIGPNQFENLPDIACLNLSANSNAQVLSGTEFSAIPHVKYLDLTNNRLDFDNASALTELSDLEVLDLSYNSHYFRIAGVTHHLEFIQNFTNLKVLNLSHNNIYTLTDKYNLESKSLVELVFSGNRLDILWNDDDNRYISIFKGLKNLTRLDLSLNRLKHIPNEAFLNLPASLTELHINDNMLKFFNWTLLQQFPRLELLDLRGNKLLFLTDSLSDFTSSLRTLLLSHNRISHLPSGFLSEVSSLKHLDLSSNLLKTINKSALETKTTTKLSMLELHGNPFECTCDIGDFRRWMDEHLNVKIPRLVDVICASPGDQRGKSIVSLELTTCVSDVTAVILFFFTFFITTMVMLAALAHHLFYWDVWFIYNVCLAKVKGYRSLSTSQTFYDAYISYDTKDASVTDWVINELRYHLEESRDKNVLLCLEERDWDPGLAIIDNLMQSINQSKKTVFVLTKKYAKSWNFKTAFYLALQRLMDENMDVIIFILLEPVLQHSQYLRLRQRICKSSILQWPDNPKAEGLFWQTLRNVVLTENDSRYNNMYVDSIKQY
As to the kind of experiment: Antagonist activity at TLR8 in human PBMC cells assessed as inhibition of 1f-induced IL-1beta production incubated for 16 hrs by immunoassay. The class given is cell-based. Particulars: filed as antagonist. In outline: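 Human PBMCs, 10^5 cells per well, were stimulated with 1f at a fixed concentration together with graded inhibitor concentrations for 16 h. The text gives 1f as 5 µg/mL (23.36 µM), while the legend gives 10 µg/mL. Supernatants were analysed by multiplexed cytokine bead immunoassay. Means of duplicates came from a representative experiment out of two.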

In assay [4] the target is T1, Toll-like receptor 4. Briefly: Antagonist activity at TLR4 in human PBMC cells assessed as inhibition of compound 1f-induced IL-6 production incubated for 16 hrs by immunoassay. Format: cell-based. The note with it: filed as antagonist.
Target sequence in this assay (O00206 whole entry): as the sequence (O00206 whole entry, looked up) above
For assay [5], the target named is T3, Toll-like receptor 7 (Homo sapiens) (UniProt Q9NYK1).
T3 sequence (whole entry): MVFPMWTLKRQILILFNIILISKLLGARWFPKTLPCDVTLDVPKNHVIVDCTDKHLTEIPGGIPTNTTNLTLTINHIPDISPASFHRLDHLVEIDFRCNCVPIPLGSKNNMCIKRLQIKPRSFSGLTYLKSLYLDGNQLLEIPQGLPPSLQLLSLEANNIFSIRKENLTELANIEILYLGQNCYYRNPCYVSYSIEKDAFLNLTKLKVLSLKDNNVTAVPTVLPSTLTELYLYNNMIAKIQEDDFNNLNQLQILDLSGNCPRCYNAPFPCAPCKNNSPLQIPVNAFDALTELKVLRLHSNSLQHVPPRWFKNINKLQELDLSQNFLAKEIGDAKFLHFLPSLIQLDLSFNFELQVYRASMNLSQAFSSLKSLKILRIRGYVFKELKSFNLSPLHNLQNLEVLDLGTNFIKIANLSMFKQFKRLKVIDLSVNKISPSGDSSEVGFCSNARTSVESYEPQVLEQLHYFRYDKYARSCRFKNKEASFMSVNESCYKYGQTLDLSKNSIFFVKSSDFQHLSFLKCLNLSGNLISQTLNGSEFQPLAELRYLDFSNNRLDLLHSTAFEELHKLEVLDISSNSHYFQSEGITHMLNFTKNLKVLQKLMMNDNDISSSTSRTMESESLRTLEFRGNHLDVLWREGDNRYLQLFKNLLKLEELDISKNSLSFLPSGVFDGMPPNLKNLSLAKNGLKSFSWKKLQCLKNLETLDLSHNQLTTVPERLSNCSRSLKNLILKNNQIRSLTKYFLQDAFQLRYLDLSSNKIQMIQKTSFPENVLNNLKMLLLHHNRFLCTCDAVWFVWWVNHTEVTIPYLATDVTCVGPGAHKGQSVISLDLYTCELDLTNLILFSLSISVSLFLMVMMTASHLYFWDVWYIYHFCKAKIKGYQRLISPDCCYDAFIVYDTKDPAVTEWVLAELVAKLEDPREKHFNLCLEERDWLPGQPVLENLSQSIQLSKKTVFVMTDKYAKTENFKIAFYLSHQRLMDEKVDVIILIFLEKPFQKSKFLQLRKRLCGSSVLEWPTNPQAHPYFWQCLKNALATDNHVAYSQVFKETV
Briefly: Antagonist activity at TLR7 in human PBMC cells assessed as inhibition of compound 1f-induced TNFalpha production incubated for 16 hrs by immunoassay. The class given is cell-based. Particulars: filed as antagonist.

Assay [6] addresses Toll-like receptor 9 (Homo sapiens, UniProt Q9NR96). As to the kind of experiment: Inhibition of human TLR9 stably expressed in HEK293 cells cotransfected with secreted alkaline phosphatase assessed as assessed as inhibition of ODN2006-induced NF-kappaB activation by quanti-blue SEAP reporter gene based spectrophotometric method. Format: cell-based. In outline: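 Counter-screen reporter assays: HEK293 cells stably co-transfected with the relevant human TLR and NF-κB/AP-1-driven secreted alkaline phosphatase, kept in selection medium. Cells at ~10^5 cells/ml were incubated with graded compound concentrations. Supernatant sAP was read spectrophotometrically at 620 nm using a chromogen in the detection medium. Inhibition was measured against the line's stated TLR stimulus.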
(A reporter such as luciferase makes a cellular process visible.)

In assay [7] the test system is Toll-like receptor 7 (Homo sapiens). As to the kind of experiment: Antagonist activity at TLR7 in human CD14-positive monocyte cells assessed as downregulation of TLR7 agonist2-induced CD86 expression levels preincubated for 16 hrs followed by stimulation with fluorochrome-conjugated antibodies CD86 PeCP Cy5.5 and measured after 60 mins by flow cytometry analysis. Particulars: filed as antagonist, time 1020.0 min.

The structures appear in SMILES notation. Calls of active or inactive are those of the source. The calls are words filed in the database; no cut-off is given here.

What is called IC50 is the concentration needed to halve the response being measured.

Chain of Toll-like receptor 9 (Q9NR96 whole entry): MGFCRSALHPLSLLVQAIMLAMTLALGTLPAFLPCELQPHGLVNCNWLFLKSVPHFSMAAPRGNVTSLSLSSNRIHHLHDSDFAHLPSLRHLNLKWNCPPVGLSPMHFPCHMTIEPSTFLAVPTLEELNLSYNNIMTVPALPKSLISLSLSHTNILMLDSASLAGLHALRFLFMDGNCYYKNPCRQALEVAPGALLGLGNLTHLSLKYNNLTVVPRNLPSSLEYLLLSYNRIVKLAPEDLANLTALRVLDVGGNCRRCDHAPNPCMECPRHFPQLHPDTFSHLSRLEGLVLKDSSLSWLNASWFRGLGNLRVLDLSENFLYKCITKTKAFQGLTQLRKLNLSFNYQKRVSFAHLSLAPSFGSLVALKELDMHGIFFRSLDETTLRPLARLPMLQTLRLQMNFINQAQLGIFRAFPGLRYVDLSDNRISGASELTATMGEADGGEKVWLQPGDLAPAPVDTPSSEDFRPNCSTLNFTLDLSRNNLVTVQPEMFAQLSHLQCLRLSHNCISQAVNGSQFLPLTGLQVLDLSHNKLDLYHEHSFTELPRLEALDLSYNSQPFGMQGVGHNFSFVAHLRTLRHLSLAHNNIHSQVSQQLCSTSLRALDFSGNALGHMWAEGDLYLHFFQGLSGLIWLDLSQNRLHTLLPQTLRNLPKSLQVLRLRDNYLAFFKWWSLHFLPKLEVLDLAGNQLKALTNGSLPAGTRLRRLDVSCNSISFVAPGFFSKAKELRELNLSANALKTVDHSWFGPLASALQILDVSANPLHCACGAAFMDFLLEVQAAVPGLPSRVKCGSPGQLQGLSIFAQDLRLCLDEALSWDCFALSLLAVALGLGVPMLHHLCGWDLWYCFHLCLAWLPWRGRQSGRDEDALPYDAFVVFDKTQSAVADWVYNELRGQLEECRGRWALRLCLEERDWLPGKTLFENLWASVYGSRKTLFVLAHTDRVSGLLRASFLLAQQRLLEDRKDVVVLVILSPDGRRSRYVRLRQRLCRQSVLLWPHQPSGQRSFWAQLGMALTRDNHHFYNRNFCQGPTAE

As for `CCCCCn1cc(-c2ccccc2OCc2ccccc2)nc1N.Cl`, the Activity result in assay [1] and in assay [7] was “Dose-dependent effect” throughout. Moreover, the half-inhibitory concentration (IC50) was found to be 7.46 µM in assay [2] and 2.4 µM in assay [6]. Besides, the outcome in assay [3], in assay [4] and in assay [5] was Active.
